The text below walks through data of ChEMBL document CHEMBL4425098, “Thiolactomycin-Based Inhibitors of Bacterial β-Ketoacyl-ACP Synthases with in Vivo Activity” (J Med Chem, 2016).

The test in a line: Binding affinity to Mycobacterium tuberculosis FabB C171Q mutant expressed in Mycobacterium smegmatis MC2 155 by intrinsic tryptophan fluorescence quenching-based fluorimetric method. The procedure, abridged:
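Kd by quenching of intrinsic tryptophan fluorescence (excitation 280 nm, emission 337 nm). Inhibitor stocks in DMSO or buffer were titrated into 1 μM His-tag-purified enzyme in 50 mM Tris-HCl, 150 mM NaCl, 1 mM DTT, pH 8.5. mtFabB was expressed in M. smegmatis MC²155; saFabF was expressed in E. coli BL21(DE3) pLysS.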
The molecule `C=C/C(C)=C/[C@@]1(C)SC(=O)C(C)=C1O` [THIOLACTOMYCIN] yielded a Ki of 175 µM.
`C=C/C(C)=C/[C@@]1(C)SC(=O)C=C1OCC(=O)NCCNC(=O)OC(C)(C)C` had a Ki of more than 200 µM.
The figure for `C=C/C(C)=C/[C@@]1(C)SC(=O)C=C1OCC(=O)NCCN=[N+]=[N-]` is more than 200 µM.
